Measured values published in ChEMBL document CHEMBL2401701, “Notable difference in anti-HIV activity of integrase inhibitors as a consequence of geometric and enantiomeric configurations” (Bioorg Med Chem Lett, 2013).
Each block holds one compound with its values, some of them ahead of it. Activity calls are given as the source filed them. The calls are words filed in the database; no cut-off is given here.

How the values were obtained:
[1] = system: Liver microsomes; experiment: Metabolic stability in human liver microsomes assessed as retention time of metabolite at 50 uM by HPLC-UV analysis; assay type: ADME, Microsome
Method in brief: (§1)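 Pooled mixed-gender human liver microsomes (0.5 mg/mL protein) were incubated with 2 mM NADPH, 0.5 U/mL G-6-P-DH, 5 mM MgCl₂ and 5 mM G-6-P in 100 mM potassium phosphate pH 7.4. After 3 min preincubation at 37 °C, NADPH was added to start the reaction, which ran 60 min. Samples taken at 0, 15, 30, 45 and 60 min were quenched with ice-cold acetonitrile, then run on reversed-phase C18 HPLC (phosphate pH 6.5/acetonitrile gradient) with UV at 360 nm. Data are mean ± SD of three.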

[2] = target: T1, CYP2D6 (Homo sapiens, UniProt P10635); experiment: Activity at CYP2D6 in human liver microsomes using dextromethorphan as substrate at 50 uM preincubated for 3 mins prior to NADPH addition by HPLC-UV analysis relative to control; assay type: ADME, Microsome; conditions: probe dextromethorphan, read-out: Activity
T1 sequence (P10635 whole entry): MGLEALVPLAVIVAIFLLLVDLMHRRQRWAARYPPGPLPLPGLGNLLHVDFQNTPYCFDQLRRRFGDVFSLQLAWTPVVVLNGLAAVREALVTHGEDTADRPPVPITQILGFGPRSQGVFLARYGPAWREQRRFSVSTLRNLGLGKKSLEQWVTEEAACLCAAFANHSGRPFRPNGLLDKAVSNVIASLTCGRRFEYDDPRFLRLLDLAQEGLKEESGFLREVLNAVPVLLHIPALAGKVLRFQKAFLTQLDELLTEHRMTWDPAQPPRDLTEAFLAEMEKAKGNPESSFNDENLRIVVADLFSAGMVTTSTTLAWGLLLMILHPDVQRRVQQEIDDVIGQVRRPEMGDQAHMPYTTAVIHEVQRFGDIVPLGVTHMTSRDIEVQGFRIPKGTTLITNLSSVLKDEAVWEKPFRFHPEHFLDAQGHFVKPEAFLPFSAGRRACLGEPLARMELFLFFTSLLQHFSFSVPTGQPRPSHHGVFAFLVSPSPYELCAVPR
Method in brief: (§2)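 Pooled mixed-gender human liver microsomes in 100 mM potassium phosphate (pH 7.4) with 5 mM MgCl₂, probe substrate at its Km-based level, and test compound. Final volume 100 µL. Preincubated 3 min at 37 °C, then started with 2 mM NADPH (final). Metabolite was read by HPLC-UV: 6β-hydroxytestosterone at 254 nm, 4-hydroxytriazolam at 260 nm, dextrorphan at 278 nm. Activity is given as % of control (100%), mean ± SD of three.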

[3] = target: T2, CYP3A4 (Homo sapiens, UniProt P08684); experiment: Activity at CYP3A4 in human liver microsomes using testosterone as substrate at 12.5 uM preincubated for 3 mins prior to NADPH addition by HPLC-UV analysis relative to control; assay type: ADME, Microsome; conditions: probe testosterone, read-out: Activity; method in brief: as §2
T2 sequence (P08684 whole entry): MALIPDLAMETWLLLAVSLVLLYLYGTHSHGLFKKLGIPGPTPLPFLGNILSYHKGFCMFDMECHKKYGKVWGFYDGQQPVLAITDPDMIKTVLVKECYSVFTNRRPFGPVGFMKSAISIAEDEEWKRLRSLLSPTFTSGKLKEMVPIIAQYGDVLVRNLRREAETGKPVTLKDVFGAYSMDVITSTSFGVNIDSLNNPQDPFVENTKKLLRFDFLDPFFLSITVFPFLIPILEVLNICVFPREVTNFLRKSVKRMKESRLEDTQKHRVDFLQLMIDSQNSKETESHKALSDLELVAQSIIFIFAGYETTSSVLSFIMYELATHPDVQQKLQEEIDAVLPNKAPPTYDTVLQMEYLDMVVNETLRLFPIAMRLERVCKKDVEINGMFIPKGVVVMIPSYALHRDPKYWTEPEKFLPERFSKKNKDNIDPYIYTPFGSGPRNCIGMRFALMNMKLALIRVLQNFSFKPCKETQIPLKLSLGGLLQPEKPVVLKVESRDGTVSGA

[4] = target: T1, CYP2D6; experiment: Activity at CYP2D6 in human liver microsomes using dextromethorphan as substrate at 25 uM preincubated for 3 mins prior to NADPH addition by HPLC-UV analysis relative to control; assay type: ADME, Microsome; conditions: probe dextromethorphan, read-out: Activity; method in brief: as §2
[5] = target: T2, CYP3A4; experiment: Activity at CYP3A4 in human liver microsomes using triazolam as substrate at 50 uM preincubated for 3 mins prior to NADPH addition by HPLC-UV analysis relative to control; assay type: ADME, Microsome; conditions: probe triazolam, read-out: Activity; method in brief: as §2
[6] = target: T2, CYP3A4; experiment: Activity at CYP3A4 in human liver microsomes using testosterone as substrate at 25 uM preincubated for 3 mins prior to NADPH addition by HPLC-UV analysis relative to control; assay type: ADME, Microsome; conditions: probe testosterone, read-out: Activity; method in brief: as §2
[7] = Half life in human liver microsomes at 50 uM preincubated for 3 mins prior to NADPH addition measured after 60 mins by HPLC analysis; assay type: ADME, Microsome; method in brief: as §1
[8] = system: Human immunodeficiency virus 1; experiment: Antiviral activity against Human immunodeficiency virus 1 NL4-3 infected in human MAGI cells after 6 days by beta-galactosidase reporter gene assay; assay type: functional, organism-based; conditions: Human immunodeficiency virus 1, NL4-3, MAGI, 144 h
Method in brief: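 MAGI cells carrying an LTR-β-galactosidase reporter were infected with HIV-1 in the presence of compound. After 6 days post-infection, cells were lysed and β-galactosidase activity was read by chemiluminescence. Values are means of three determinations.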

[9] = system: Liver microsomes; experiment: Metabolic stability in human liver microsomes assessed as retention time of parent compound at 50 uM by HPLC-UV analysis; assay type: ADME, Microsome; method in brief: as §1
[10] = Cytotoxicity against human MAGI cells by MTS assay; assay type: cell-based
[11] = target: T1, CYP2D6; experiment: Activity at CYP2D6 in human liver microsomes using dextromethorphan as substrate at 12.5 uM preincubated for 3 mins prior to NADPH addition by HPLC-UV analysis relative to control; assay type: ADME, Microsome; conditions: probe dextromethorphan, read-out: Activity; method in brief: as §2
[12] = target: T2, CYP3A4; experiment: Activity at CYP3A4 in human liver microsomes using triazolam as substrate at 12.5 uM preincubated for 3 mins prior to NADPH addition by HPLC-UV analysis relative to control; assay type: ADME, Microsome; conditions: probe triazolam, read-out: Activity; method in brief: as §2
[13] = target: T2, CYP3A4; experiment: Activity at CYP3A4 in human liver microsomes using triazolam as substrate at 25 uM preincubated for 3 mins prior to NADPH addition by HPLC-UV analysis relative to control; assay type: ADME, Microsome; conditions: probe triazolam, read-out: Activity; method in brief: as §2
[14] = target: Human immunodeficiency virus type 1 integrase (Human immunodeficiency virus 1) (UniProt Q7ZJM1); experiment: (§3) Inhibition of HIV-1 integrase strand transfer activity after 1 hr by ELISA
Human immunodeficiency virus type 1 integrase (Human immunodeficiency virus 1), sequence (Q7ZJM1 as listed by the source): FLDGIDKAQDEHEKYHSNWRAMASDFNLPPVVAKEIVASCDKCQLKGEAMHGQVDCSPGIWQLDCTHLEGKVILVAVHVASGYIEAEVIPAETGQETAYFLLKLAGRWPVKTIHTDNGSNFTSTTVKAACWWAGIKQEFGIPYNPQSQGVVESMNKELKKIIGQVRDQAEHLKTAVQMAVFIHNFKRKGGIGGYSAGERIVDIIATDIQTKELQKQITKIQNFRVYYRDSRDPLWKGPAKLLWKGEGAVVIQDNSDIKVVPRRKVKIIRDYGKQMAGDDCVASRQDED
Method in brief: (§4)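 DNA substrate (20 nM final), serially diluted compound, and recombinant HIV-1 integrase were combined in 20 mM HEPES pH 7.5, 10 mM MgCl₂, 5% PEG, 0.1 mg/mL BSA, 5 mM DTT. The mix was moved to streptavidin plates for 1 h at room temperature, then washed with NaOH/NaCl/EDTA and Tris-EDTA. Detection antibody was applied for 1 h at 37 °C, followed by TMB for 10 min and absorbance at 450 nm.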

[15] = target: Human immunodeficiency virus type 1 integrase (Human immunodeficiency virus 1, UniProt Q7ZJM1); experiment: as §3; method in brief: as §4
Human immunodeficiency virus type 1 integrase, sequence (Q7ZJM1 whole entry): as the sequence (Q7ZJM1 as listed by the source) above

Retention_time [1]: 9.1 min
activity at 50 µM [2]: 87%
activity at 12.5 µM [3]: 109%
activity at 25 µM [4]: 87%
activity at 50 µM [5]: 100%
activity at 25 µM [6]: 97%
half-life at 50 µM [7]: 120 min
EC50 [8]: 25.1 nM
EC90 [8]: 415 nM
Retention_time [9]: 10.48 min
activity at 12.5 µM [11]: 86%
activity at 12.5 µM [12]: 124%
activity at 25 µM [13]: 98%
SMILES: O=C(/C=C(\O)c1cc(Cc2ccc(F)cc2F)cn(Cc2ccccc2F)c1=O)C(=O)N[C@H]1CCC[C@@H]1O
CC50 [10]: 40.4 µM

EC50 [8]: 42.2 nM
EC90 [8]: 871 nM
SMILES: O=C(/C=C(\O)c1cc(Cc2ccc(F)cc2F)cn(Cc2ccccc2F)c1=O)C(=O)N[C@@H]1CCC[C@H]1O
CC50 [10]: 137 µM

inhibition [14]: inactive
SMILES: O=C(/C=C(\O)c1cc(Cc2ccc(F)cc2F)cn(Cc2ccccc2F)c1=O)C(=O)N[C@@H]1CCC[C@@H]1O (racemic)

IC50 [15]: 48 nM
SMILES: O=C(/C=C(\O)c1cc(Cc2ccc(F)cc2F)cn(Cc2ccccc2F)c1=O)C(=O)N[C@@H]1CCC[C@H]1O (racemic)
